Active and inactive are the calls of the source. No cut-off for these calls is given here.
How the values were obtained:
Mus musculus [1] = experiment: Anticonvulsant activity in F1 albino mouse assessed as protection against subcutaneous pentylenetetrazole-induced seizures at 100 mg/kg, ip after 1 hr; format: functional, organism-based; design: dose 100 mg/kg
Procedure, shortened: (§1)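 Male albino F-1 mice (18–25 g), groups of 1–5 (rotorod 2–8). Compound given ip as a suspension in 0.5% methylcellulose at 30, 100 and 300 mg/kg. Seizures by maximal electroshock or subcutaneous pentylenetetrazole; neurotoxicity by rotorod. Read at 0.5 and 4 h, with some at 0.25, 1 and 2 h. Value is the minimum active dose, with protected (or toxic)/tested animals.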

Mus musculus [2] = experiment: Anticonvulsant activity in F1 albino mouse assessed as protection against subcutaneous pentylenetetrazole-induced seizures at 300 mg/kg, ip after 0.5 hrs; format: functional, organism-based; design: dose 300 mg/kg; procedure, shortened: as §1
Mus musculus [3] = experiment: Anticonvulsant activity in F1 albino mouse assessed as protection against maximal electroshock-induced seizures at 300 mg/kg, ip after 0.25 hrs; format: functional, organism-based; design: dose 300 mg/kg; procedure, shortened: as §1
Rattus norvegicus [4] = experiment: Neurotoxicity in Sprague-Dawley albino rat assessed as minimal motor impairment at 30 mg/kg, po after 1 hr by rotorod test; format: toxicity, organism-based; design: dose 30 mg/kg, route oral; details: in vivo
Procedure, shortened: (§2)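 Male Sprague-Dawley albino rats (100–150 g), groups of 4. Oral suspension in 0.5% methylcellulose/water. Protection assessed by maximal electroshock or subcutaneous pentylenetetrazole; motor impairment by rotorod. Time points 0.25–4 h. Value is protected (or toxic)/tested animals.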

Mus musculus [5] = experiment: Neurotoxicity in F1 albino mouse assessed as minimal motor impairment at 300 mg/kg, ip after 1 hr by rotorod test; format: toxicity, organism-based; design: dose 300 mg/kg, route intraperitoneal; details: in vivo; procedure, shortened: as §1
Rattus norvegicus [6] = experiment: Anticonvulsant activity in Sprague-Dawley albino rat assessed as protection against maximal electroshock-induced seizures at 30 mg/kg, po after 4 hrs; format: functional, organism-based; design: dose 30 mg/kg; procedure, shortened: as §2
Rattus norvegicus [7] = organism: Rattus norvegicus; experiment: Selectivity ratio of Ki for adenosine A1 receptor in rat brain cortical membrane to Ki for adenosine A2A receptor in rat brain striatal membrane; format: cell membranes
Procedure, shortened: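 Ki ratios from radioligand competition binding. Rat A1 used brain cortical membranes and rat A2A used brain striatal membranes. Human A1 and A2A used membranes of CHO cells expressing the receptors. A1 radioligand [³H]CCPA; A2A radioligand [³H]MSX-2. Potent compounds were tested at 6–7 concentrations spanning 3 orders of magnitude.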

Mus musculus [8] = experiment: Anticonvulsant activity in F1 albino mouse assessed as protection against maximal electroshock-induced seizures at 300 mg/kg, ip after 4 hrs; format: functional, organism-based; design: dose 300 mg/kg; procedure, shortened: as §1
Mus musculus [9] = experiment: Neurotoxicity in F1 albino mouse assessed as minimal motor impairment at 300 mg/kg, ip after 4 hrs by rotorod test; format: toxicity, organism-based; design: dose 300 mg/kg, route intraperitoneal; details: in vivo; procedure, shortened: as §1
Mus musculus [10] = experiment: Anticonvulsant activity in F1 albino mouse assessed as protection against maximal electroshock-induced seizures at 300 mg/kg, ip after 1 hr; format: functional, organism-based; design: dose 300 mg/kg; procedure, shortened: as §1
Rattus norvegicus [11] = experiment: Toxicity in Sprague-Dawley albino rat assessed as mortality following continuous seizures at 50 mg/kg, po after 0.25 hrs; format: organism-based; design: dose 50 mg/kg, route oral; details: in vivo
Procedure, shortened: (§3)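 Male Sprague-Dawley albino rats (100–150 g), in groups of 4, were given an oral suspension in 0.5% methylcellulose/water. The event recorded was death following continuous seizures, given as animals affected per animals tested.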

Rattus norvegicus [12] = experiment: Neurotoxicity in Sprague-Dawley albino rat assessed as minimal motor impairment at 30 mg/kg, po after 0.5 hrs by rotorod test; format: toxicity, organism-based; design: dose 30 mg/kg, route oral; details: in vivo; procedure, shortened: as §2
Mus musculus [13] = experiment: Anticonvulsant activity in F1 albino mouse assessed as protection against maximal electroshock-induced seizures at 300 mg/kg, ip after 0.5 hrs; format: functional, organism-based; design: dose 300 mg/kg; procedure, shortened: as §1
Rattus norvegicus [14] = experiment: Toxicity in Sprague-Dawley albino rat assessed as mortality following continuous seizures at 50 mg/kg, po after 0.5 hrs; format: organism-based; design: dose 50 mg/kg, route oral; details: in vivo; procedure, shortened: as §3
Mus musculus [15] = experiment: Neurotoxicity in F1 albino mouse assessed as minimal motor impairment at 300 mg/kg, ip after 0.25 hrs by rotorod test; format: toxicity, organism-based; design: dose 300 mg/kg, route intraperitoneal; details: in vivo; procedure, shortened: as §1
Rattus norvegicus [16] = experiment: Anticonvulsant activity in Sprague-Dawley albino rat assessed as protection against maximal electroshock-induced seizures at 30 mg/kg, po after 0.5 hrs; format: functional, organism-based; design: dose 30 mg/kg; procedure, shortened: as §2
Rattus norvegicus [17] = experiment: Toxicity in Sprague-Dawley albino rat assessed as mortality following continuous seizures at 50 mg/kg, po after 4 hrs; format: organism-based; design: dose 50 mg/kg, route oral; details: in vivo; procedure, shortened: as §3
Adenosine receptor A1 = molecular target: T1, Adenosine receptor A1 (Rattus norvegicus, UniProt P25099); experiment: Displacement of [3H]CCPA from adenosine A1 receptor in rat brain cortical membrane; format: cell membranes
T1 sequence (P25099 whole entry): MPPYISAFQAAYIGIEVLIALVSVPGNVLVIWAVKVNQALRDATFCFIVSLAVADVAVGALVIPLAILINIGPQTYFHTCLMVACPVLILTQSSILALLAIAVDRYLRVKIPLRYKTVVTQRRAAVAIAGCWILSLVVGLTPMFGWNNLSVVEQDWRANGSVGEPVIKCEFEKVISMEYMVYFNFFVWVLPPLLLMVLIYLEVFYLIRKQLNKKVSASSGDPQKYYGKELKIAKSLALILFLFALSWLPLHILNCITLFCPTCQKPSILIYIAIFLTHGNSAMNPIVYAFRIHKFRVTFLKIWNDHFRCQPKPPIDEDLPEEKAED

Rattus norvegicus [18] = experiment: Anticonvulsant activity in Sprague-Dawley albino rat assessed as protection against maximal electroshock-induced seizures at 30 mg/kg, po after 1 hr; format: functional, organism-based; design: dose 30 mg/kg; procedure, shortened: as §2
Rattus norvegicus [19] = experiment: Neurotoxicity in Sprague-Dawley albino rat assessed as minimal motor impairment at 30 mg/kg, po after 4 hrs by rotorod test; format: toxicity, organism-based; design: dose 30 mg/kg, route oral; details: in vivo
Procedure, shortened: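 Male Sprague-Dawley albino rats (100–150 g), groups of 4, dosed orally with a suspension in 0.5% methylcellulose/water. Neurotoxicity was scored as minimal motor impairment on the rotorod at 0.25, 0.5, 1 and 4 h. Results are reported as animals showing toxicity per animals tested.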

Rattus norvegicus [20] = experiment: Toxicity in Sprague-Dawley albino rat assessed as mortality following continuous seizures at 50 mg/kg, po after 1 hr; format: organism-based; design: dose 50 mg/kg, route oral; details: in vivo; procedure, shortened: as §3
Rattus norvegicus [21] = experiment: Neurotoxicity in Sprague-Dawley albino rat assessed as minimal motor impairment at 30 mg/kg, po after 0.25 hrs by rotorod test; format: toxicity, organism-based; design: dose 30 mg/kg, route oral; details: in vivo; procedure, shortened: as §2
Adenosine receptor A2a = Adenosine receptor A2a (Rattus norvegicus, UniProt P30543); experiment: Displacement of [3H]MSX-2 from adenosine A2A receptor in rat brain striatal membrane; format: cell membranes
Adenosine receptor A2a, sequence (P30543 whole entry): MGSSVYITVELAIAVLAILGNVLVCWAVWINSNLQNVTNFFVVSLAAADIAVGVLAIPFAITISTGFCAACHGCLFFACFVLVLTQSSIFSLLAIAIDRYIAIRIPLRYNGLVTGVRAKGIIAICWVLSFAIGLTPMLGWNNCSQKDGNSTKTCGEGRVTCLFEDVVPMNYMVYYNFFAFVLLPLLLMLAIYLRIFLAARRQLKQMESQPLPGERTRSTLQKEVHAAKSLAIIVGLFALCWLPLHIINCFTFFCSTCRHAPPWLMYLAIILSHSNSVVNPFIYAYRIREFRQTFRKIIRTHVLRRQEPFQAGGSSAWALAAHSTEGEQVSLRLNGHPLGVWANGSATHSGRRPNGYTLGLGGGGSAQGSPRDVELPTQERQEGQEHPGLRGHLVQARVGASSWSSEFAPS

Rattus norvegicus [22] = experiment: Anticonvulsant activity in Sprague-Dawley albino rat assessed as protection against subcutaneous pentylenetetrazole-induced seizures at 50 mg/kg, po after 0.25 hrs; format: functional, organism-based; design: dose 50 mg/kg; procedure, shortened: as §2
Rattus norvegicus [23] = experiment: Anticonvulsant activity in Sprague-Dawley albino rat assessed as protection against maximal electroshock-induced seizures at 30 mg/kg, po after 2 hrs; format: functional, organism-based; design: dose 30 mg/kg; procedure, shortened: as §2
Mus musculus [24] = experiment: Neurotoxicity in F1 albino mouse assessed as minimal motor impairment at 300 mg/kg, ip after 0.5 hrs by rotorod test; format: toxicity, organism-based; design: dose 300 mg/kg, route intraperitoneal; details: in vivo; procedure, shortened: as §1
Mus musculus [25] = experiment: Anticonvulsant activity in F1 albino mouse assessed as protection against subcutaneous pentylenetetrazole-induced seizures at 300 mg/kg, ip after 4 hrs; format: functional, organism-based; design: dose 300 mg/kg; procedure, shortened: as §1
Rattus norvegicus [26] = experiment: Anticonvulsant activity in Sprague-Dawley albino rat assessed as protection against subcutaneous pentylenetetrazole-induced seizures at 50 mg/kg, po after 2 hrs; format: functional, organism-based; design: dose 50 mg/kg; procedure, shortened: as §2
Mus musculus [27] = experiment: Anticonvulsant activity in F1 albino mouse assessed as protection against subcutaneous pentylenetetrazole-induced seizures at 100 mg/kg, ip after 0.25 hrs; format: functional, organism-based; design: dose 100 mg/kg; procedure, shortened: as §1
Rattus norvegicus [28] = experiment: Anticonvulsant activity in Sprague-Dawley albino rat assessed as protection against subcutaneous pentylenetetrazole-induced seizures at 50 mg/kg, po after 4 hrs; format: functional, organism-based; design: dose 50 mg/kg; procedure, shortened: as §2
Rattus norvegicus [29] = experiment: Anticonvulsant activity in po dosed Sprague-Dawley albino rat assessed as protection against subcutaneous pentylenetetrazole-induced seizures after 0.25 hrs; format: functional
Rattus norvegicus [30] = experiment: Anticonvulsant activity in Sprague-Dawley albino rat assessed as protection against subcutaneous pentylenetetrazole-induced seizures at 50 mg/kg, po after 1 hr; format: functional, organism-based; design: dose 50 mg/kg; procedure, shortened: as §2
Rattus norvegicus [31] = experiment: Anticonvulsant activity in Sprague-Dawley albino rat assessed as protection against subcutaneous pentylenetetrazole-induced seizures at 50 mg/kg, po after 0.5 hrs; format: functional, organism-based; design: dose 50 mg/kg; procedure, shortened: as §2
Rattus norvegicus [32] = experiment: Anticonvulsant activity in po dosed Sprague-Dawley albino rat assessed as protection against subcutaneous pentylenetetrazole-induced seizures; format: functional
Mus musculus [33] = experiment: Anticonvulsant activity in F1 albino mouse assessed as protection against subcutaneous pentylenetetrazole-induced seizures at 300 mg/kg, ip after 1 hr; format: functional, organism-based; design: dose 300 mg/kg; procedure, shortened: as §1
Mus musculus [34] = experiment: Anticonvulsant activity in F1 albino mouse assessed as protection against subcutaneous pentylenetetrazole-induced seizures at 300 mg/kg, ip after 0.25 hrs; format: functional, organism-based; design: dose 300 mg/kg; procedure, shortened: as §1
Rattus norvegicus [35] = experiment: Toxicity in Sprague-Dawley albino rat assessed as mortality following continuous seizures at >100 mg/kg, po; format: organism-based; details: in vivo
Rattus norvegicus [36] = experiment: Anticonvulsant activity in po dosed Sprague-Dawley albino rat assessed as protection against maximal electroshock-induced seizures; format: functional
Mus musculus [37] = experiment: Anticonvulsant activity in F1 albino mouse assessed as protection against subcutaneous pentylenetetrazole-induced seizures at 100 mg/kg, ip after 0.5 hrs; format: functional, organism-based; design: dose 100 mg/kg; procedure, shortened: as §1

Structure (SMILES) | Activity (Mus musculus [3]) | Activity (Rattus norvegicus [4]) | Activity (Mus musculus [5]) | Activity (Rattus norvegicus [6]) | Ratio Ki (Rattus norvegicus [7]) | Activity (Mus musculus [8]) | Activity (Mus musculus [9]) | Activity (Mus musculus [10]) | Activity (Rattus norvegicus [12]) | Activity (Mus musculus [13]) | Activity (Mus musculus [15]) | Activity (Rattus norvegicus [16]) | Ki (Adenosine receptor A1) | Activity (Rattus norvegicus [18]) | Activity (Rattus norvegicus [19]) | Activity (Rattus norvegicus [21]) | Ki (Adenosine receptor A2a) | Activity (Rattus norvegicus [22]) | Activity (Rattus norvegicus [23]) | Activity (Mus musculus [24]) | further results
CC1CCC(N2CCCCn3c2nc2c3c(=O)n(C)c(=O)n2C)CC1 (mixture of isomers) | inactive | Non-toxic | Non-toxic | inactive | 4 | inactive | Non-toxic | inactive | Non-toxic | inactive | Non-toxic | inactive | 3440 nM | inactive | Non-toxic | Non-toxic | 830 nM | inactive | inactive | Non-toxic | Activity (Mus musculus [1]): Active; Activity (Mus musculus [2]): Active; Activity (Rattus norvegicus [11]): Toxic; Activity (Rattus norvegicus [14]): Toxic; Activity (Rattus norvegicus [17]): Toxic; Activity (Rattus norvegicus [20]): Toxic; Activity (Mus musculus [25]): inactive; Activity (Rattus norvegicus [26]): inactive; Activity (Mus musculus [27]): Active
Cn1c(=O)c2c(nc3n2CCCN3CC2CCCCC2)n(C)c1=O | inactive | Non-toxic | Non-toxic | inactive | 4 | inactive | Non-toxic | inactive | Non-toxic | inactive | Non-toxic | inactive | 2490 nM | inactive | Non-toxic | Non-toxic | 610 nM | Active | inactive | Non-toxic | Activity (Mus musculus [1]): inactive; Activity (Mus musculus [2]): Active; Activity (Rattus norvegicus [28]): Active; ED50 (Rattus norvegicus [29]): > 200 mg/kg; Activity (Mus musculus [25]): inactive; Activity (Rattus norvegicus [26]): inactive; Activity (Rattus norvegicus [30]): Active; Activity (Rattus norvegicus [31]): Active; Activity (Mus musculus [27]): Active
Cn1c(=O)c2c(nc3n2CCCCN3CC2CCCCC2)n(C)c1=O | inactive | Non-toxic | Non-toxic | inactive | 1 | inactive | Non-toxic | inactive | Non-toxic | Active | Non-toxic | inactive | 5180 nM | inactive | Non-toxic | Non-toxic | 3500 nM | inactive | inactive | Non-toxic | ED50 (Rattus norvegicus [32]): > 100 mg/kg; Activity (Mus musculus [33]): inactive; Activity (Mus musculus [34]): inactive; Activity (Rattus norvegicus [35]): Toxic; Activity (Rattus norvegicus [28]): inactive; ED50 (Rattus norvegicus [36]): > 250 mg/kg; Activity (Mus musculus [25]): inactive; Activity (Mus musculus [37]): Active; Activity (Rattus norvegicus [30]): inactive; Activity (Rattus norvegicus [31]): Active

Reference: ChEMBL document CHEMBL2150901, “Synthesis and biological activity of tricyclic cycloalkylimidazo-, pyrimido- and diazepinopurinediones” (Eur J Med Chem, 2011)
